Laboratory results taken from ChEMBL document CHEMBL1150225, “Cytotoxic cholestane glycosides from the bulbs of Ornithogalum saundersiae” (J Nat Prod, 2001).

Columns and labels:
BT-549 = assay: Cytotoxicity against human BT549 cells; type: functional
T47D = assay: Cytotoxicity against human T47D cells; type: functional
HL-60 = assay: Cytotoxicity against human HL60 cells after 72 hrs by MTT assay; type: functional, cell-based; settings: HL-60, 72 h
Procedure, shortened: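 HL-60 leukemia cells kept in RPMI 1640 with 10% fetal bovine serum, L-glutamine, 100 units/mL penicillin and 100 μg/mL streptomycin. Cells at 3 × 10^4 cells/mL exposed continuously to compound for 72 h. Growth read by MTT reduction. IC50 (50% inhibition) calculated from each compound's dose–response curve.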

CCRF-CEM = assay: Cytotoxicity against human CCRF-CEM cells; type: functional
K562 = assay: Cytotoxicity against human K562 cells; type: functional
MOLT-4 = assay: Cytotoxicity against human MOLT4 cells; type: functional
[1] = Cytotoxicity against human […] cells; type: functional
SR = assay: Cytotoxicity against human SR cells; type: functional
A549 = assay: Cytotoxicity against human A549 cells; type: functional
EKVX = assay: Cytotoxicity against human EKVX cells; type: functional
HOP-62 = assay: Cytotoxicity against human HOP62 cells; type: functional
HOP-92 = assay: Cytotoxicity against human HOP92 cells; type: functional
NCI-H23 = assay: Cytotoxicity against human NCI-H23 cells; type: functional
NCI-H322M = assay: Cytotoxicity against human NCI-H322M cells; type: functional
NCI-H460 = assay: Cytotoxicity against human NCI-H460 cells; type: functional
NCI-H522 = assay: Cytotoxicity against human NCI-H522 cells; type: functional
COLO 205 = assay: Cytotoxicity against human COLO205 cells; type: functional
HCC 2998 = assay: Cytotoxicity against human HCC2998 cells; type: functional
HCT-116 = assay: Cytotoxicity against human HCT116 cells; type: functional
HCT-15 = assay: Cytotoxicity against human HCT15 cells; type: functional
HT-29 = assay: Cytotoxicity against human HT-29 cells; type: functional
KM12 = assay: Cytotoxicity against human KM12 cells; type: functional
SW-620 = assay: Cytotoxicity against human SW620 cells; type: functional
SF-268 = assay: Cytotoxicity against human SF268 cells; type: functional
SF-295 = assay: Cytotoxicity against human SF295 cells; type: functional
SF-539 = assay: Cytotoxicity against human SF539 cells; type: functional
SNB-19 = assay: Cytotoxicity against human SNB19 cells; type: functional
SNB-75 = assay: Cytotoxicity against human SNB75 cells; type: functional
U-251 = assay: Cytotoxicity against human U251 cells; type: functional
LOX IMVI = assay: Cytotoxicity against human LOXIMVI cells; type: functional
[2] = read-out: pLC50 (the source's name) (converted)

Compound: COc1ccc(C(=O)O[C@H]2[C@H](O[C@@H]3[C@@H](OC(C)=O)[C@H](O[C@H]4C[C@H]5[C@@H]6CC=C7C[C@@H](O)CC[C@]7(C)[C@H]6CC[C@]5(C)[C@@]4(O)[C@H](C)C(=O)CCC(C)C)OC[C@@H]3O)OC[C@@H](O)[C@@H]2O)cc1
- CC50 (BT-549; [2]): 4570 nM
- TGI (BT-549; read-out: pTGI (converted)): 1700 nM
- GI50 (T47D): 5.13 nM
- CC50 (T47D; [2]): 7760 nM
- TGI (T47D; read-out: pTGI (converted)): 1510 nM
- GI50 (HL-60): 0.0347 nM
- IC50 (HL-60): 0.25 nM
- TGI (HL-60; read-out: pTGI (converted)): 182 nM
- GI50 (CCRF-CEM): 0.1 nM
- CC50 (CCRF-CEM; [2]): 1200 nM
- TGI (CCRF-CEM; read-out: pTGI (converted)): 7.08 nM
- GI50 (K562): 0.219 nM
- CC50 (K562; [2]): 10000 nM
- TGI (K562; read-out: pTGI (converted)): 14.1 nM
- GI50 (MOLT-4): 0.0977 nM
- CC50 (MOLT-4; [2]): 457 nM
- TGI (MOLT-4; read-out: pTGI (converted)): 11 nM
- GI50 [1]: 0.038 nM
- CC50 [1, 2]: 2090 nM
- TGI ([1]; read-out: pTGI (converted)): 0.219 nM
- GI50 (SR): 0.12 nM
- CC50 (SR; [2]): 6310 nM
- TGI (SR; read-out: pTGI (converted)): 129 nM
- GI50 (A549): 0.457 nM
- CC50 (A549; [2]): 8130 nM
- TGI (A549; read-out: pTGI (converted)): 2090 nM
- GI50 (EKVX): 0.182 nM
- CC50 (EKVX; [2]): 6610 nM
- TGI (EKVX; read-out: pTGI (converted)): 550 nM
- GI50 (HOP-62): 0.159 nM
- CC50 (HOP-62; [2]): 129 nM
- TGI (HOP-62; read-out: pTGI (converted)): 2 nM
- GI50 (HOP-92): 1.1 nM
- CC50 (HOP-92; [2]): 3020 nM
- TGI (HOP-92; read-out: pTGI (converted)): 32.4 nM
- GI50 (NCI-H23): 0.363 nM
- CC50 (NCI-H23; [2]): 1290 nM
- TGI (NCI-H23; read-out: pTGI (converted)): 110 nM
- GI50 (NCI-H322M): 26.9 nM
- CC50 (NCI-H322M; [2]): 5010 nM
- TGI (NCI-H322M; read-out: pTGI (converted)): 1290 nM
- GI50 (NCI-H460): 0.159 nM
- CC50 (NCI-H460; [2]): 2190 nM
- TGI (NCI-H460; read-out: pTGI (converted)): 33.9 nM
- GI50 (NCI-H522): 0.363 nM
- CC50 (NCI-H522; [2]): 324 nM
- TGI (NCI-H522; read-out: pTGI (converted)): 5.37 nM
- GI50 (COLO 205): 1 nM
- CC50 (COLO 205; [2]): 288 nM
- TGI (COLO 205; read-out: pTGI (converted)): 1.58 nM
- GI50 (HCC 2998): 30.2 nM
- CC50 (HCC 2998; [2]): 4370 nM
- TGI (HCC 2998; read-out: pTGI (converted)): 1910 nM
- GI50 (HCT-116): 0.38 nM
- CC50 (HCT-116; [2]): 1290 nM
- TGI (HCT-116; read-out: pTGI (converted)): 191 nM
- GI50 (HCT-15): 11 nM
- CC50 (HCT-15; [2]): 692 nM
- TGI (HCT-15; read-out: pTGI (converted)): 95.5 nM
- GI50 (HT-29): 0.363 nM
- CC50 (HT-29; [2]): 3720 nM
- TGI (HT-29; read-out: pTGI (converted)): 302 nM
- GI50 (KM12): 0.407 nM
- CC50 (KM12; [2]): 1100 nM
- TGI (KM12; read-out: pTGI (converted)): 39.8 nM
- GI50 (SW-620): 0.129 nM
- CC50 (SW-620; [2]): 21.9 nM
- TGI (SW-620; read-out: pTGI (converted)): 0.549 nM
- GI50 (SF-268): 2.4 nM
- CC50 (SF-268; [2]): 7410 nM
- TGI (SF-268; read-out: pTGI (converted)): 851 nM
- GI50 (SF-295): 0.0479 nM
- CC50 (SF-295; [2]): 30.2 nM
- TGI (SF-295; read-out: pTGI (converted)): 2.29 nM
- GI50 (SF-539): 0.1 nM
- CC50 (SF-539; [2]): 182 nM
- TGI (SF-539; read-out: pTGI (converted)): 4.47 nM
- GI50 (SNB-19): 12.9 nM
- CC50 (SNB-19; [2]): 2880 nM
- TGI (SNB-19; read-out: pTGI (converted)): 331 nM
- GI50 (SNB-75): 0.0417 nM
- CC50 (SNB-75; [2]): 3020 nM
- TGI (SNB-75; read-out: pTGI (converted)): 3.24 nM
- GI50 (U-251): 0.0257 nM
- CC50 (U-251; [2]): 2510 nM
- TGI (U-251; read-out: pTGI (converted)): 51.3 nM
- GI50 (LOX IMVI): 0.251 nM
- CC50 (LOX IMVI; [2]): 91.2 nM
- TGI (LOX IMVI; read-out: pTGI (converted)): 2.29 nM
